The record followed here is ChEMBL document CHEMBL3102816, “Design, synthesis and molecular modeling of novel N-acylhydrazone derivatives as pyruvate dehydrogenase complex E1 inhibitors” (Bioorg Med Chem, 2014).

A short description of this assay: Inhibition of Escherichia coli […] expressed in Escherichia coli TB1 using sodium pyruvate as substrate assessed as reduction of 2,6-DCPIP preincubated for 3 mins followed by ThDP addition. In outline:
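MBP-fused E. coli PDHc-E1 from plasmid pMal-C2X in strain TB1 (LB with 2% glucose, ampicillin, 37 °C to A600 0.6–0.8; 0.5 mM IPTG, 7 h, 25 °C), MBP affinity-purified, Bradford-quantified. Reaction: 50 mM K3PO4 pH 7.2, 2.0 mM pyruvate, 0.8 mM 2,6-DCPIP, enzyme, inhibitor at varied concentrations; 3 min at 37 °C, then ThDP added; DCPIP reduction read at 600 nm.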

Structures are written as SMILES.

In the case of `Cc1ncc(Cn2nnc(C(=O)N/N=C/c3ccc(F)cc3)c2C)c(N)n1`, the IC50 – broadly, the concentration needed to halve the response being measured – stood at 8 µM.

On to `Cc1ncc(Cn2nnc(C(=O)N/N=C/c3ccc(Cl)cc3)c2C)c(N)n1`, for which the IC50 was found to be 2.35 µM. The result for `Cc1ncc(Cn2nnc(C(=O)N/N=C/c3ccccc3)c2C)c(N)n1` reads 110 µM; that for `Cc1ncc(Cn2nnc(C(=O)N/N=C/c3ccc4c(c3)OCO4)c2C)c(N)n1`, 14.5 µM; that for `Cc1ncc(Cn2nnc(C(=O)N/N=C/c3ccc(Br)cc3)c2C)c(N)n1`, 1.89 µM.

For the compound `Cc1ncc(Cn2nnc(C(=O)N/N=C/c3ccccc3O)c2C)c(N)n1`, the IC50 came out at 11.6 µM. Consider `Cc1ccc(/C=N/NC(=O)c2nnn(Cc3cnc(C)nc3N)c2C)cc1`, for which the IC50 came out at 50.3 µM. The same measure for `Cc1cccc(/C=N/NC(=O)c2nnn(Cc3cnc(C)nc3N)c2C)c1`: 20.9 µM.

As for `Cc1ncc(Cn2nnc(C(=O)N/N=C/c3ccc(O)cc3)c2C)c(N)n1`, the IC50 was determined as 3.43 µM.

As for `Cc1ncc(Cn2nnc(C(=O)N/N=C/c3ccc(Cl)c([N+](=O)[O-])c3)c2C)c(N)n1`, the IC50 amounted to 1.71 µM. The same measure for `Cc1ncc(Cn2nnc(C(=O)N/N=C/c3ccc([N+](=O)[O-])cc3)c2C)c(N)n1`: 0.65 µM. As to `Cc1ncc(Cn2nnc(C(=O)N/N=C/c3cccc(O)c3)c2C)c(N)n1`, the IC50 is 23.4 µM. The same measure for `Cc1ncc(Cn2nnc(C(=O)N/N=C/c3ccccc3Cl)c2C)c(N)n1`: 13.6 µM.

For the compound `Cc1ncc(Cn2nnc(C(=O)N/N=C/c3ccc(C(F)(F)F)cc3)c2C)c(N)n1`, the IC50 stood at 1.92 µM.

With `Cc1ncc(Cn2nnc(C(=O)N/N=C/c3ccccn3)c2C)c(N)n1`, the IC50 worked out at 22.8 µM.

Turning to `Cc1ncc(Cn2nnc(C(=O)N/N=C/c3ccccc3Br)c2C)c(N)n1`, the IC50 came out at 53.8 µM.
